Activity calls are given as the source filed them. The calls are words filed in the database; no cut-off is given here.
How the values were obtained:
MV4-11 [1] = assay: Anticancer activity against human MV4-11 cells assessed as reduction in cell proliferation after 48 hrs by WST-1 assay; assay type: functional, cell-based; settings: MV4-11, 48 h
Procedure, shortened: (§1)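 Cells were exposed to compound for 48 h and proliferation was measured from dose-response curves. NCM460 was tested at doses up to 20 µM. U-2 OS was also read in the 2.5-5.0 µM range. IC50 was calculated from the curves. Data are mean of quadruplicates ± SD from three independent trials.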

Jurkat E6.1 = assay: Anticancer activity against human Jurkat E6-1 cells assessed as reduction in cell proliferation after 48 hrs by WST-1 assay; assay type: functional, cell-based; settings: Jurkat E6.1, 48 h; procedure, shortened: as §1
[2] = Anticancer activity against human Saos2 cells assessed as reduction in cell proliferation after 48 hrs by WST-1 assay; assay type: functional, cell-based; settings: SAOS-2, 48 h; procedure, shortened: as §1
U2OS [3] = assay: Anticancer activity against human U2OS cells assessed as reduction in cell proliferation after 48 hrs by WST-1 assay; assay type: functional, cell-based; procedure, shortened: as §1
[4] = Cytotoxicity against human NCM460 cells assessed as reduction in cell proliferation after 48 hrs by WST-1 assay; assay type: cell-based; settings: NCM460, 48 h; procedure, shortened: as §1
U2OS [5] = assay: Anticancer activity against human U2OS cells assessed as reduction in cell proliferation at 2.5 to 5 uM after 48 hrs by WST-1 assay; assay type: functional; parameters: scale not given: the % may be the effect or the level left; procedure, shortened: as §1
SAOS-2 = assay: Induction of apoptosis in human Saos2 cells assessed as phosphatidylserine externalization at 0.01 and 5 uM after 48 hrs by AnnexinV/propidium iodide staining based Tali-image based cytometry; assay type: functional, cell-based
Procedure, shortened: (§2)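 After 48 h treatment, phosphatidylserine externalization was detected with Annexin V–Alexa Fluor 488, and membrane-permeabilized (necrotic) cells were detected by propidium iodide uptake. Green and/or red populations were quantified by image-based cytometry. Signal above the control baseline was scored as apoptotic, necrotic, or both. Data are mean ± SD of three independent trials.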

MV4-11 [6] = assay: Induction of apoptosis in human MV4-11 cells assessed as phosphatidylserine externalization at 0.0075 and 5 uM after 48 hrs by AnnexinV/propidium iodide staining based Tali-image based cytometry; assay type: functional, cell-based; procedure, shortened: as §2
[7] = Induction of apoptosis in human NCM460 cells assessed as phosphatidylserine externalization 0.1 and 20 uM after 48 hrs by AnnexinV/propidium iodide staining based Tali-image based cytometry; assay type: cell-based; settings: ncm460, 48 h; procedure, shortened: as §2
Tubulin (Sus scrofa) [8] = target: T1, Tubulin (Sus scrofa) (UniProt P02554+P02550); assay: Inhibition of porcine brain tubulin polymerization at 3 uM measured for 1 hr by spectrofluorometer analysis
Procedure, shortened: (§3)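 This was an in vitro tubulin polymerization assay monitored kinetically for 1 h against a DMSO vehicle control. Polymerization was read fluorometrically from incorporation of a fluorescent reporter, in relative fluorescence units. Data are mean of duplicates ± SEM of three independent trials, compared with control.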

Tubulin (Sus scrofa) [9] = target: T1, Tubulin (Sus scrofa); assay: Inhibition of porcine brain tubulin polymerization at 10 uM measured for 1 hr by spectrofluorometer analysis; procedure, shortened: as §3
U2OS [10] = assay: Anticancer activity against human U2OS cells assessed as reduction in cell proliferation at 10 uM after 48 hrs by WST-1 assay; assay type: functional, cell-based
Procedure, shortened: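 This was a blind single-concentration screen of a 600-compound library against U-2 OS osteosarcoma cells. Each compound was tested at 10 µM for 48 h, and reduced proliferation was flagged for follow-up.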

T1 sequence (P02550 whole entry, looked up): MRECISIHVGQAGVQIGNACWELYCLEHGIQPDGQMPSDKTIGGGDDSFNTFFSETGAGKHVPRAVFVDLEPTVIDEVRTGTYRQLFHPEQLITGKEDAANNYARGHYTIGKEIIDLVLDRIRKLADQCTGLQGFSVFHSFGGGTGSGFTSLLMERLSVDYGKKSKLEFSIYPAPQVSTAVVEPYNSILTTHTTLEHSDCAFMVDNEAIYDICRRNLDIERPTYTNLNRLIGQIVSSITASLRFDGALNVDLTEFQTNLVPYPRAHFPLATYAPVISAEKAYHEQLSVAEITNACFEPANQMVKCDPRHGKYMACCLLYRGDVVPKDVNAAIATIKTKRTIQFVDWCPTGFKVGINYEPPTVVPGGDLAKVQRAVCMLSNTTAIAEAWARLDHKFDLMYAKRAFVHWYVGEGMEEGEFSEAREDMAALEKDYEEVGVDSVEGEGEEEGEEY
T1 sequence (P02554 whole entry, looked up): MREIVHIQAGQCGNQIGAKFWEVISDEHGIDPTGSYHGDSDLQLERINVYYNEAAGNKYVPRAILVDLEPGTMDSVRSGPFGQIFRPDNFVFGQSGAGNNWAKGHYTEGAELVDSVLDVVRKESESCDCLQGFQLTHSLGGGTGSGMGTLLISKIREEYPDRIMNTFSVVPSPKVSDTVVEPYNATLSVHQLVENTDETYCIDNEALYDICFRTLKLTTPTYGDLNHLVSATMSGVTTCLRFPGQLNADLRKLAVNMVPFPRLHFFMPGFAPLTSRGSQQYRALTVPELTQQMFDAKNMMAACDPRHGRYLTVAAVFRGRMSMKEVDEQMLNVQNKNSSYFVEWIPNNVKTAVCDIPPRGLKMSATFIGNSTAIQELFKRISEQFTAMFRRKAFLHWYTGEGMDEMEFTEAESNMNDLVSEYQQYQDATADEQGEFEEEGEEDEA

Row | IC50 (MV4-11 [1]) [nM] | IC50 (Jurkat E6.1) [nM] | IC50 (U2OS [3]) [nM] | inhibition (Tubulin (Sus scrofa) [8]) | inhibition (Tubulin (Sus scrofa) [9]) | Compound | IC50 [2] [nM] | IC50 [4] [nM] | Activity (U2OS [5]) [%] | Activity (SAOS-2) | Activity (MV4-11 [6]) | Activity [7] | inhibition (U2OS [10])
1 | 1250 | 486 | > 20000 | Active | Active | COc1cc(-c2ccc(OC)c(OC)c2OC)ccc1O | 1770 | > 20000 | 60 | Active | Active | Non-toxic | Active
2 | 2760 | 965 | > 20000 | inactive | Active | COc1ccc(-c2ccc(OC)c(OC)c2OC)cc1O | 5430 | > 20000 | 60 | Active | Active | Non-toxic | Active

Row | Compound | IC50 (MV4-11 [1]) [nM] | IC50 (Jurkat E6.1) [nM] | IC50 (U2OS [3]) [nM] | inhibition (Tubulin (Sus scrofa) [8]) | inhibition (Tubulin (Sus scrofa) [9]) | IC50 [2] [nM] | IC50 [4] [nM] | Activity (U2OS [5]) [%] | Activity (SAOS-2) | Activity (MV4-11 [6]) | Activity [7] | inhibition (U2OS [10])
3 | COc1ccc(/C=C\c2cc(OC)c(OC)c(OC)c2)cc1O [COMBRETASTATIN A4] | 6.27 | 6.08 | 14.1 | Active |  | 11.4 | > 20000 | 30 | Active | Active | Non-toxic | 

Reference: ChEMBL document CHEMBL3585301 (Bioorg Med Chem Lett, 2014)
